≈ marks a conversion by molar mass, not a printed value. Calls of active or inactive are those of the source. The rule behind the calls is not given here.
How the values were obtained:
SUMO-activating enzyme [1] = target: T1, SUMO-activating enzyme (Homo sapiens, UniProt Q9UBT2); test: Inhibition of recombinant SAE (unknown origin) assessed as reduction in transfer of SUMO1 to UBC9 using SUMO1 as a substrate in presence of ATP at Km concentration by HTRF assay; assay type: protein-complex assay
Method in brief: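 HTRF transthiolation assay measuring transfer of SUMO1 to UBC9, the E2 for SAE.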

[2] = Inhibition of recombinant UAE (unknown origin) in presence of ATP at Km concentration by HTRF assay; design: species or system Homo sapiens
SUMO-activating enzyme [3] = target: T1, SUMO-activating enzyme; test: Inhibition of SAE in human HCT116 cells assessed as reduction in redistribution of SUMO2/3 proteins from nucleus to cytosol incubated for 4 hrs by immunofluorescence assay; assay type: cell-based, HCT-116
Method in brief: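 HCT-116 cells exposed to compound across a concentration range for 4 h, then stained with anti-SUMO2/3 monoclonal antibody. Automated imaging scored the nuclear (inner) to cytoplasmic (outer) SUMO2/3 ratio. IC50 taken from the dose response.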

SUMO-activating enzyme [4] = target: T1, SUMO-activating enzyme; test: Inhibition of SAE in human HCT116 cells assessed as redistribution of SUMO2/3 proteins from nucleus to cytosol preincubated for 2 hrs followed by compound washout and measured immediately by immunofluorescence assay; assay type: cell-based, HCT-116
Method in brief: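 Washout format of the SUMO2/3 immunofluorescence assay in HCT116 cells. Cells were exposed to a range of concentrations for 2 h, then washed free of compound.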

[5] = target: T2, SUMO-activating enzyme (Homo sapiens) (UniProt Q9UBE0+Q9UBT2); test: Inhibition of SAE in human HCT116 cells xenografted in NCr nude mouse assessed as reduction in SUMO2/3 protein conjugates at 50 mg/kg, iv and measured up to 16 hrs by immunohistochemistry analysis; assay type: organism-based; details: HCT-116
Method in brief: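 HCT-116 tumors in female Ncr nude mice, n = 3 per time point, after a single IV dose at t = 0. SUMO2/3 conjugation in tumors measured by IHC at 2, 4, 8 and 16 h. Read-out is nuclei staining positive for SUMO2/3 conjugates over total nuclei, normalized to vehicle-treated animals (time = 0 h), expressed as percent inhibition.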

[6] = target: T2, SUMO-activating enzyme (Homo sapiens); test: Inhibition of SAE in human OCI-Ly10 cells xenografted in NCr nude mouse assessed as reduction in SUMO2/3 protein conjugates at 25 mg/kg, iv and measured up to 24 hrs by immunohistochemistry analysis; assay type: organism-based; details: HCT-116, time hrs <=24
[7] = target: T2, SUMO-activating enzyme (Homo sapiens); test: Inhibition of SAE in human HCT116 cells xenografted in NCr nude mouse assessed as improvement in SUMO-inhibitor adduct durability at 50 mg/kg, iv and measured up to 16 hrs by mass spectrometry; assay type: organism-based; details: HCT-116
Method in brief: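 Single IV dose at t = 0 to female Ncr nude mice bearing HCT-116 tumors, n = 3 per time point. Tumors harvested 2, 4, 8 and 16 h post-injection. Read-out is the adduct/SAE ratio: quantity of SUMO-compound adduct over quantity of total SAE enzyme, both measured by mass spectrometry. Values are averaged per time point.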

[8] = target: T2, SUMO-activating enzyme (Homo sapiens); test: Inhibition of SAE in human OCI-Ly10 cells xenografted in CB17 SCID mouse assessed as improvement in SUMO-inhibitor adduct durability at 25 mg/kg, iv and measured up to 48 hrs by mass spectrometry; assay type: organism-based; details: time hrs <=48
HCT-116 [9] = test: Cytotoxicity against human HCT116 cells assessed as reduction in cell viability after 72 hrs by CellTiter-Glo luminescent assay; assay type: functional, cell-based; details: HCT-116, 72 h
OCI-Ly10 [10] = test: Cytotoxicity against human OCI-LY10 cells assessed as reduction in cell viability after 72 hrs by CellTiter-Glo luminescent assay; assay type: functional, cell-based; details: OCI-Ly10, 72 h
HCT-116 [11] = test: Antitumor activity against human HCT-116 cells xenografted in Ncr/nude mouse assessed as tumor growth inhibition at 50 mg/kg, iv administered thrice per week for 21 days and measured twice weekly; assay type: functional, organism-based; details: time 21.0 day
Method in brief: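 Female Ncr/nude mice carrying HCT-116 tumors (~200 mm3) were randomized, n = 8/group, with treatment from Day 1. Schedules were QD x21 (Days 1–21) or QD x3/week (three consecutive dosing days, four off). Tumor volume was measured twice weekly.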

OCI-Ly10 [12] = test: Antitumor activity against human OCI-Ly10 cells xenografted in CB17 SCID mouse assessed as tumor growth inhibition at 50 mg/kg, iv administered thrice per week for 21 days and measured twice weekly; assay type: functional, organism-based; details: time 21.0 day
Method in brief: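 Female CB17 SCID mice carrying OCI-Ly10 tumors (~200 mm3) were randomized, n = 8/group, with treatment from Day 1. Schedules were QD x21 (Days 1–21) or QD x3/week (three consecutive dosing days, four off). Tumor volume was measured twice weekly.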

[13] = Lipophilicity, logD of compound at pH 7.4; assay type: physicochemical; details: buffer
[14] = Apparent permeability across apical to basolateral side in human Caco2 cells; assay type: ADME, cell-based; details: Caco-2
[15] = Apparent permeability across basolateral to apical side in human Caco2 cells; assay type: ADME, cell-based; details: Caco-2
[16] = Efflux ratio of apparent permeability across basolateral to apical side over apical to basolateral side in human Caco-2 cells; assay type: ADME, cell-based
[17] = Solubility of compound in 10% hydroxypropyl-beta-cyclodextrin after 24 hrs; assay type: physicochemical
Carbonic anhydrase 1 = Carbonic anhydrase 1 (Homo sapiens, UniProt P00915); test: Inhibition of human erythrocyte CA1 using fluorescein diacetate as substrate at […] by fluorometric esterase assay
Sequence of Carbonic anhydrase 1 (P00915 whole entry): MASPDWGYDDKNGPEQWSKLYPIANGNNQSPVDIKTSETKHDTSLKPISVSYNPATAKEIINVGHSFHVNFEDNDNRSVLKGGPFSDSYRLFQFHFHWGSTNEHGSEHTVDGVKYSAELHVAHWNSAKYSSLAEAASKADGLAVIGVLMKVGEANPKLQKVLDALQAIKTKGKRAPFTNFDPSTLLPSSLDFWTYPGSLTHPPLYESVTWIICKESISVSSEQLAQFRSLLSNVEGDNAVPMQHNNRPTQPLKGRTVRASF

Carbonic anhydrase 2 = Carbonic anhydrase 2 (Homo sapiens, UniProt P00918); test: Inhibition of recombinant human CA2 expressed in Escherichia coli using fluorescein diacetate as substrate at […] by fluorometric esterase assay
[18] = AUC in rat blood at 1 mg/kg, iv; assay type: ADME, organism-based; design: dose 1 mg/kg
[19] = AUC in rat plasma at 1 mg/kg, iv; assay type: ADME, organism-based; design: dose 1 mg/kg
[20] = Clearance in rat blood at 1 mg/kg, iv; assay type: ADME, organism-based; details: in vivo
[21] = Clearance in rat plasma at 1 mg/kg, iv; assay type: ADME, organism-based; details: in vivo
[22] = Volume of distribution at steady state in rat blood at 1 mg/kg, iv; assay type: ADME, organism-based; details: read-out: Vdss
[23] = Volume of distribution at steady state in rat plasma at 1 mg/kg, iv; assay type: ADME, organism-based; details: read-out: Vdss
[24] = Half life in rat blood at 1 mg/kg, iv; assay type: ADME, organism-based
[25] = AUC in rat blood at 10 mg/kg, po; assay type: ADME, organism-based; design: dose 10 mg/kg
[26] = AUC in rat plasma at 10 mg/kg, po; assay type: ADME, organism-based; design: dose 10 mg/kg
[27] = Oral bioavailability in rat plasma at 10 mg/kg; assay type: ADME, organism-based

T1 sequence (Q9UBE0 whole entry): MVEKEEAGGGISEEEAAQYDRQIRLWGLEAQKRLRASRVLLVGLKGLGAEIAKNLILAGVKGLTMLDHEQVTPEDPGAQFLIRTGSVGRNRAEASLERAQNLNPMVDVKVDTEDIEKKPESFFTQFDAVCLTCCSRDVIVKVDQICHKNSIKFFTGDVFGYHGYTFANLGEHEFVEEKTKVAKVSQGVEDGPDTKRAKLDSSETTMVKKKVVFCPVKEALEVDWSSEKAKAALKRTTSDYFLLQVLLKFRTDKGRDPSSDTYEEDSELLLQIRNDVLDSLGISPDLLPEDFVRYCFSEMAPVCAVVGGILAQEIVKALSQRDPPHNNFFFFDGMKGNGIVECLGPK
T1 sequence (Q9UBT2 whole entry): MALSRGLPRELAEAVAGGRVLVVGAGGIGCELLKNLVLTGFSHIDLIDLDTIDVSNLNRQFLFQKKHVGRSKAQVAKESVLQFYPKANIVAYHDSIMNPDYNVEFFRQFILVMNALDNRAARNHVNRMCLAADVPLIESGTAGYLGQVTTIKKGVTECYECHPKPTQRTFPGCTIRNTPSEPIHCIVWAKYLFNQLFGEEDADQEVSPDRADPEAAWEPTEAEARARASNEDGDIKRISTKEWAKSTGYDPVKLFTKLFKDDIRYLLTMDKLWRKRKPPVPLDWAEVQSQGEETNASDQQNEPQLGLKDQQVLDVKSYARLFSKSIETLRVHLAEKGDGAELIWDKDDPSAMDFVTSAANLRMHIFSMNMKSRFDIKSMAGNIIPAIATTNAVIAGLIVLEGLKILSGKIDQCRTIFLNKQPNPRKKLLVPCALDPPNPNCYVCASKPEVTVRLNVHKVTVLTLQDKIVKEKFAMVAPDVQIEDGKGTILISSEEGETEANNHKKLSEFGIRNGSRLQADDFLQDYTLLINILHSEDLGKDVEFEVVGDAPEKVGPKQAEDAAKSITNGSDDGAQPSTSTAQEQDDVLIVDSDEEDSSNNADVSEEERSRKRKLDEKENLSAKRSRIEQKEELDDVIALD

Work on `Cc1sc(C(=O)c2cncnc2N[C@@H]2C[C@H](COS(N)(=O)=O)[C@@H](O)C2)cc1[C@@H]1NCCc2ccc(Cl)cc21` yielded an IC50 (SUMO-activating enzyme [1]) of 1 nM, an IC50 [2] of over 1000 nM and an IC50 (SUMO-activating enzyme [3]) of 15 nM. For the same compound, the IC50 (SUMO-activating enzyme [4]) was 32 nM, the inhibition [5] was “Active” and the inhibition [6] was “Active”. The inhibition [7] was “Active”, the inhibition [8] was “Active” and the EC50 (HCT-116 [9]) was 63 nM. The EC50 (OCI-Ly10 [10]) was 4 nM, the Activity (HCT-116 [11]) was “Active” and the Activity (OCI-Ly10 [12]) was “Active”. The logD [13] was 2.1, the Papp A→B [14] was 0.3 ×10⁻⁶ cm/s and the Papp B→A [15] was 46 ×10⁻⁶ cm/s. It also gave an efflux ratio [16] of over 16, a solubility at 24 h [17] of 20 mg/mL (≈ 34.6 mM) and an IC50 (Carbonic anhydrase 1) of 90 nM. For the same compound, the IC50 (Carbonic anhydrase 2) was 20 nM, the AUC [18] was 31.2 µM·h and the AUC [19] was 0.5 µM·h. It also gave a clearance [20] of 1.67 mL/min/kg, a clearance [21] of 61.7 mL/min/kg and a Vd [22] of 0.2 L/kg. It also gave a Vd [23] of 8.5 L/kg, a half-life [24] of 2.6 h and an AUC [25] of 32 µM·h. The AUC [26] was 0.3 µM·h and the bioavailability [27] was 7.3%.

— ChEMBL document CHEMBL4834402, “Discovery of TAK-981, a First-in-Class Inhibitor of SUMO-Activating Enzyme for the Treatment of Cancer” (J Med Chem, 2021)
